In brackets after ≈: the same amount, converted by molar mass.
Assays:
HeLa = assay: Cytotoxicity against human HeLa cells; type: cell-based
PC-3 = assay: Cytotoxicity against human PC3 cells; type: cell-based
Micrococcus luteus [1] = assay: Antimicrobial activity against Micrococcus luteus ATCC 10240 assessed after 18 hrs by broth microdilution method; type: functional; settings: ATCC 10240, 18 h
In short: (§1)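 CLSI broth microdilution in cation-adjusted MHII broth. 20 mM DMSO stocks were diluted to 512 µM, then serially 2-fold, giving final 128–0.0625 µM with 5×10⁵ CFU/mL inoculum. Incubated 18 h at 37 °C. MIC90 was the lowest concentration giving 90% inhibition by visual turbidity versus DMSO wells. Run in triplicate.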

Enterococcus faecalis [2] = assay: Antimicrobial activity against Enterococcus faecalis ATCC 49532 after 24 hrs by Kirby-Bauer agar diffusion assay; type: functional
In short: (§2)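 Modified Kirby-Bauer well diffusion. Overnight LB cultures (18–24 h) were standardized in 0.9% saline to 0.5 McFarland and mixed into melted MHII agar at 47–50 °C, giving ~5×10³ CFU/mL. 9 mm wells received 50 µL of 2.0 mM compound in 10:1 MeOH:DMSO. Plates were incubated 24 h at 37 °C, then growth-inhibition zone diameter was measured (mm) by caliper.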

Enterococcus faecalis [3] = assay: Antimicrobial activity against Enterococcus faecalis ATCC 49532 assessed after 18 hrs by broth microdilution method; type: functional; settings: ATCC 49532, 18 h; in short: as §1
Staphylococcus aureus [4] = assay: Antimicrobial activity against Staphylococcus aureus SG511 assessed after 18 hrs by broth microdilution method; type: functional; settings: SG511, 18 h; in short: as §1
Staphylococcus aureus [5] = assay: Antimicrobial activity against Staphylococcus aureus SG511 after 24 hrs by Kirby-Bauer agar diffusion assay; type: functional; in short: as §2
Micrococcus luteus [6] = assay: Antimicrobial activity against Micrococcus luteus ATCC 10240 after 24 hrs by Kirby-Bauer agar diffusion assay; type: functional; in short: as §2
MCF7 = assay: Cytotoxicity against human MCF7 cells; type: cell-based
Escherichia coli [7] = assay: Antimicrobial activity against Escherichia coli DC0 after 24 hrs by Kirby-Bauer agar diffusion assay; type: functional; in short: as §2
[8] = system: Sporobolomyces salmonicolor; assay: Antimicrobial activity against Sporidiobolus salmonicolor 549 after 24 hrs by Kirby-Bauer agar diffusion assay; type: functional; in short: as §2
Staphylococcus aureus [9] = assay: Antimicrobial activity against methicillin-resistant Staphylococcus aureus 134/94 after 24 hrs by Kirby-Bauer agar diffusion assay; type: functional
In short: (§3)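 Overnight LB cultures (18–24 h) adjusted to a 0.5 McFarland standard (1.5×10^6 CFU/mL in 0.9% saline), then 0.1 mL mixed into 34 mL molten MHII agar at 47–50 °C (~5×10^3 CFU/mL). 50 µL of 2.0 mM compound in 10:1 MeOH:DMSO placed in 9 mm wells. Incubated at 37 °C for 24 h; inhibition zone diameter (mm) measured by caliper.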

Escherichia coli [10] = assay: Antimicrobial activity against Escherichia coli DC2 after 24 hrs by Kirby-Bauer agar diffusion assay; type: functional; in short: as §2
Mycolicibacterium vaccae [11] = assay: Antimicrobial activity against Mycobacterium vaccae IMET 10670 after 24 hrs by Kirby-Bauer agar diffusion assay; type: functional; in short: as §2
Bacillus subtilis [12] = assay: Antimicrobial activity against Bacillus subtilis ATCC 6633 after 24 hrs by Kirby-Bauer agar diffusion assay; type: functional; in short: as §2
Pseudomonas aeruginosa [13] = assay: Antimicrobial activity against Pseudomonas aeruginosa 799/WT after 24 hrs by Kirby-Bauer agar diffusion assay; type: functional; in short: as §2
Pseudomonas aeruginosa [14] = assay: Antimicrobial activity against Pseudomonas aeruginosa 799/61 after 24 hrs by Kirby-Bauer agar diffusion assay; type: functional; in short: as §2
Enterococcus faecalis [15] = assay: Antimicrobial activity against vancomycin-resistant Enterococcus faecalis 1528 after 24 hrs by Kirby-Bauer agar diffusion assay; type: functional; in short: as §3
Pseudomonas aeruginosa [16] = assay: microbe, parasite or virus in culture; settings: 799/61, 24 h, read-out: DIZ
Mycolicibacterium vaccae [17] = assay: Antimicrobial activity against Mycobacterium vaccae IMET 10670 at 5 ug/ml after 24 hrs by Kirby-Bauer agar diffusion assay; type: functional; settings: IMET 10670, 24 h, read-out: DIZ
In short: (§4)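 Ciprofloxacin control, 5 µg/mL in water, 50 µL per 9 mm well in MHII agar seeded with ~5×10³ CFU/mL (saline suspension standardized to 0.5 McFarland from an overnight LB culture). Incubated at 37 °C for 24 h; inhibition zone diameter read in mm.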

Micrococcus luteus [18] = assay: Antimicrobial activity against Micrococcus luteus ATCC 10240 at 5 ug/ml after 24 hrs by Kirby-Bauer agar diffusion assay; type: functional; settings: ATCC 10240, 24 h, read-out: DIZ; in short: as §4
Pseudomonas aeruginosa [19] = assay: microbe, parasite or virus in culture; settings: 799/WT, 24 h, read-out: DIZ
Staphylococcus aureus [20] = assay: microbe, parasite or virus in culture; settings: 134/94, 24 h, read-out: DIZ
Staphylococcus aureus [21] = assay: Antimicrobial activity against Staphylococcus aureus SG511 at 5 ug/ml after 24 hrs by Kirby-Bauer agar diffusion assay; settings: SG511, 24 h, read-out: DIZ
Bacillus subtilis [22] = assay: microbe, parasite or virus in culture; settings: ATCC 6633, 24 h, read-out: DIZ
Enterococcus faecalis [23] = assay: microbe, parasite or virus in culture; settings: Enterococcus faecalis, 1528, 24 h, read-out: DIZ
Escherichia coli [24] = assay: Antimicrobial activity against Escherichia coli DC0 at 5 ug/ml after 24 hrs by Kirby-Bauer agar diffusion assay; settings: DC0, 24 h, read-out: DIZ
Escherichia coli [25] = assay: Antimicrobial activity against Escherichia coli DC2 at 5 ug/ml after 24 hrs by Kirby-Bauer agar diffusion assay; settings: DC2, 24 h, read-out: DIZ
Enterococcus faecalis [26] = assay: microbe, parasite or virus in culture; settings: ATCC 49532, 24 h, read-out: DIZ

SMILES | Activity (HeLa) | Activity (PC-3) | MIC90 (Micrococcus luteus [1]) | diameter of the inhibition zone (DIZ) (Enterococcus faecalis [2]) | MIC90 (Enterococcus faecalis [3]) | MIC90 (Staphylococcus aureus [4]) | diameter of the inhibition zone (DIZ) (Staphylococcus aureus [5]) | diameter of the inhibition zone (DIZ) (Micrococcus luteus [6]) | Activity (MCF7) | further results
C=C(C)C(CCC(C)=O)N(O)c1ccccn1 (racemic) | Non-toxic | Non-toxic | 16 µM (≈ 3.75 µg/mL) | 16 mm | > 128 µM | 128 µM (≈ 30 µg/mL) | 15 mm | 30 mm | Non-toxic | 
CO[C@@H]1C=C[C@@H](N(O)c2ccc(Br)cn2)CC1 (racemic) | Non-toxic | Non-toxic | 4 µM (≈ 1.2 µg/mL) | 16 mm | > 128 µM | > 128 µM | 12 mm | 34 mm | Non-toxic | diameter of the inhibition zone (DIZ) (Escherichia coli [7]): <=10 mm; diameter of the inhibition zone (DIZ) [8]: <=10 mm; diameter of the inhibition zone (DIZ) (Staphylococcus aureus [9]): 11 mm; diameter of the inhibition zone (DIZ) (Escherichia coli [10]): <=10 mm; diameter of the inhibition zone (DIZ) (Mycolicibacterium vaccae [11]): 11 mm; diameter of the inhibition zone (DIZ) (Bacillus subtilis [12]): <=10 mm; diameter of the inhibition zone (DIZ) (Pseudomonas aeruginosa [13]): <=10 mm; diameter of the inhibition zone (DIZ) (Pseudomonas aeruginosa [14]): <=10 mm; diameter of the inhibition zone (DIZ) (Enterococcus faecalis [15]): 16 mm
C=C(C)C(C)N(O)c1cccc(C)n1 (racemic) | Non-toxic | Non-toxic | 4 µM (≈ 0.769 µg/mL) | 15 mm | > 128 µM | > 128 µM | 12 mm | 48 mm | Non-toxic | diameter of the inhibition zone (DIZ) (Escherichia coli [7]): <=10 mm; diameter of the inhibition zone (DIZ) [8]: <=10 mm; diameter of the inhibition zone (DIZ) (Staphylococcus aureus [9]): 11 mm; diameter of the inhibition zone (DIZ) (Escherichia coli [10]): <=10 mm; diameter of the inhibition zone (DIZ) (Mycolicibacterium vaccae [11]): 16 mm; diameter of the inhibition zone (DIZ) (Bacillus subtilis [12]): <=10 mm; diameter of the inhibition zone (DIZ) (Pseudomonas aeruginosa [13]): <=10 mm; diameter of the inhibition zone (DIZ) (Pseudomonas aeruginosa [14]): <=10 mm; diameter of the inhibition zone (DIZ) (Enterococcus faecalis [15]): 16 mm
C=C(C)C(CC/C(C)=C/CO)N(O)c1ccccn1 (racemic) | Non-toxic | Non-toxic | 8 µM (≈ 2.1 µg/mL) | 20 mm | > 128 µM | 64 µM (≈ 16.8 µg/mL) | 19 mm | 35 mm | Non-toxic | diameter of the inhibition zone (DIZ) (Escherichia coli [7]): <=10 mm; diameter of the inhibition zone (DIZ) [8]: <=10 mm; diameter of the inhibition zone (DIZ) (Staphylococcus aureus [9]): 16 mm; diameter of the inhibition zone (DIZ) (Escherichia coli [10]): <=10 mm; diameter of the inhibition zone (DIZ) (Mycolicibacterium vaccae [11]): 16 mm; diameter of the inhibition zone (DIZ) (Bacillus subtilis [12]): 11 mm; diameter of the inhibition zone (DIZ) (Pseudomonas aeruginosa [13]): <=10 mm; diameter of the inhibition zone (DIZ) (Pseudomonas aeruginosa [14]): <=10 mm; diameter of the inhibition zone (DIZ) (Enterococcus faecalis [15]): 16 mm
C=C(C)C(C)N(O)c1ncc(Cl)cc1Cl (racemic) | Non-toxic | Non-toxic | 16 µM (≈ 3.95 µg/mL) | 14 mm | > 128 µM | > 128 µM | 0 mm | 27 mm | Non-toxic | 
C=C(C)C(C)N(O)c1ccc(Br)c(C)n1 (racemic) | Non-toxic | Non-toxic | 4 µM (≈ 1.08 µg/mL) | 12 mm | > 128 µM | > 128 µM | 13 mm | 35 mm | Non-toxic | 
C=C(C)C(C)N(O)c1ncc(C(F)(F)F)cc1Cl (racemic) | Non-toxic | Non-toxic | 128 µM (≈ 35.9 µg/mL) | 13 mm | > 128 µM | > 128 µM | 0 mm | 15 mm | Non-toxic | 
CO[C@H]1C=CCC[C@@H]1Nc1ccc(Br)cn1 (racemic) | Non-toxic | Non-toxic | > 128 µM | 0 mm | > 128 µM | > 128 µM | 0 mm | 0 mm | Non-toxic | 
CO[C@H]1C=CCC[C@@H]1N(OC(C)=O)c1ccc(Br)cn1 (racemic) | Non-toxic | Non-toxic | 32 µM (≈ 10.9 µg/mL) | 0 mm | > 128 µM | > 128 µM | 0 mm | 22 mm | Non-toxic | 
C=C(C)C(CC/C(C)=C/CO)N(O)c1cccc(CC)n1 (racemic) | Non-toxic | Non-toxic | 2 µM (≈ 0.581 µg/mL) | 19 mm | > 128 µM | > 128 µM | 18 mm | 31 mm | Non-toxic | 
O=C(O)c1cn(C2CC2)c2cc(N3CCNCC3)c(F)cc2c1=O [CIPROFLOXACIN] |  |  |  |  | 2 µM (≈ 0.663 µg/mL) | 0.5 µM (≈ 0.166 µg/mL) |  |  |  | zone of inhibition at 5 µg/mL (Pseudomonas aeruginosa [16]): ≥ 21 mm; zone of inhibition at 5 µg/mL (Mycolicibacterium vaccae [17]): ≥ 21 mm; zone of inhibition at 5 µg/mL (Micrococcus luteus [18]): ≤ 10 mm; zone of inhibition at 5 µg/mL (Pseudomonas aeruginosa [19]): ≥ 21 mm; zone of inhibition at 5 µg/mL (Staphylococcus aureus [20]): 11 mm; zone of inhibition at 5 µg/mL (Staphylococcus aureus [21]): ≥ 21 mm; zone of inhibition at 5 µg/mL (Bacillus subtilis [22]): ≥ 21 mm; zone of inhibition at 5 µg/mL (Enterococcus faecalis [23]): 16 mm; zone of inhibition at 5 µg/mL (Escherichia coli [24]): ≥ 21 mm; zone of inhibition at 5 µg/mL (Escherichia coli [25]): ≥ 21 mm; zone of inhibition at 5 µg/mL (Enterococcus faecalis [26]): 16 mm
